Laboratory results: ChEMBL document CHEMBL5696442, “Discovery of type II inhibitors of TGFβ-activated kinase 1 (TAK1) and mitogen-activated protein kinase kinase kinase kinase 2 (MAP4K2)” (J Med Chem, 2015)

Tests used:
Type in all cases: cell-based
[1] = molecular target: T1, Serine/threonine-protein kinase LATS2 (Homo sapiens) (UniProt Q9NRM7); assay: Inhibition of LATS2 Lys2 labeling site in human A-375 cells at 0.05 uM by KiNativ Profiling analysis relative to control
T1 sequence (whole entry): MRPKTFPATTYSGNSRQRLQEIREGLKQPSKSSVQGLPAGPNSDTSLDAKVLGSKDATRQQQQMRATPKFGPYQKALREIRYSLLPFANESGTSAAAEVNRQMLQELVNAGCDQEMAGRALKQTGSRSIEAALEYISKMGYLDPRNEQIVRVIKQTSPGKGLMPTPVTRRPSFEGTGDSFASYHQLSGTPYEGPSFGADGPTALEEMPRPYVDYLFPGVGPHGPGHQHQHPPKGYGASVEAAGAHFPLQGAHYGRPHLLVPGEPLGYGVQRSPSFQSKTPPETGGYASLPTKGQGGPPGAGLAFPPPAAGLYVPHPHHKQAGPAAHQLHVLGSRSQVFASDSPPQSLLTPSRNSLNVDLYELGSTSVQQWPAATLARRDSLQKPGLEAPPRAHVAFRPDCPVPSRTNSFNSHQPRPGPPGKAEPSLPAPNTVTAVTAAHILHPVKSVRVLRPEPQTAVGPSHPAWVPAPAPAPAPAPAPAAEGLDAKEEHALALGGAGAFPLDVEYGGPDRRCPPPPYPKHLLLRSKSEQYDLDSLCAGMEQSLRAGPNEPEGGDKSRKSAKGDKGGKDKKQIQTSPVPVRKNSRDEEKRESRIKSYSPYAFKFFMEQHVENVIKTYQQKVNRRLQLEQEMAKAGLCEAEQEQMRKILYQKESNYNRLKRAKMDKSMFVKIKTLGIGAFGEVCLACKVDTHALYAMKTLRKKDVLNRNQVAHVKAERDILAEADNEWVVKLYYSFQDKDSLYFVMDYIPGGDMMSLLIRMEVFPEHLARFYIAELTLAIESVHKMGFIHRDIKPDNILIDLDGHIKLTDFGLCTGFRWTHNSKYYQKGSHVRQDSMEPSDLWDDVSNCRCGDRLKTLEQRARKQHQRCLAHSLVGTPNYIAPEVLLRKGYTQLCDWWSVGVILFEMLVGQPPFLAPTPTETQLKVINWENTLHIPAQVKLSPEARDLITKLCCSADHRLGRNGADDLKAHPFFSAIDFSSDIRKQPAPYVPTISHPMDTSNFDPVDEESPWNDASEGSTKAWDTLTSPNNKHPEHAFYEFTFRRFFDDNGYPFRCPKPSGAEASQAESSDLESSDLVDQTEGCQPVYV

[2] = molecular target: Receptor tyrosine-protein kinase erbB-3 (Homo sapiens) (UniProt P21860); assay: Inhibition of HER3/ErbB3 ACT labeling site in human A-375 cells at 0.5 uM by KiNativ Profiling analysis relative to control
[3] = molecular target: Serine/threonine-protein kinase Nek7 (Homo sapiens) (UniProt Q8TDX7); assay: Inhibition of NEK7 Lys2 labeling site in human A-375 cells at 5 uM by KiNativ Profiling analysis relative to control
[4] = molecular target: Serine/threonine-protein kinase WNK4 (Homo sapiens) (UniProt Q96J92); assay: Inhibition of Wnk4 ACT labeling site in human A-375 cells at 0.5 uM by KiNativ Profiling analysis relative to control
[5] = molecular target: 5'-AMP-activated protein kinase catalytic subunit alpha-2 (Homo sapiens) (UniProt P54646); assay: Inhibition of AMPKa2 Lys1 labeling site in human A-375 cells at 0.05 uM by KiNativ Profiling analysis relative to control
[6] = molecular target: Protein kinase C alpha type (Homo sapiens) (UniProt P17252); assay: Inhibition of PKCa Lys2 labeling site in human A-375 cells at 5 uM by KiNativ Profiling analysis relative to control
[7] = molecular target: Calcium/calmodulin-dependent protein kinase type II subunit delta (Homo sapiens) (UniProt Q13557); assay: Inhibition of CaMK2d Lys1 labeling site in human A-375 cells at 0.05 uM by KiNativ Profiling analysis relative to control
[8] = molecular target: T2, Ephrin type-B receptor 4 (Homo sapiens) (UniProt P54760); assay: Inhibition of EphB4 ACT labeling site in human A-375 cells at 0.5 uM by KiNativ Profiling analysis relative to control
T2 sequence (whole entry): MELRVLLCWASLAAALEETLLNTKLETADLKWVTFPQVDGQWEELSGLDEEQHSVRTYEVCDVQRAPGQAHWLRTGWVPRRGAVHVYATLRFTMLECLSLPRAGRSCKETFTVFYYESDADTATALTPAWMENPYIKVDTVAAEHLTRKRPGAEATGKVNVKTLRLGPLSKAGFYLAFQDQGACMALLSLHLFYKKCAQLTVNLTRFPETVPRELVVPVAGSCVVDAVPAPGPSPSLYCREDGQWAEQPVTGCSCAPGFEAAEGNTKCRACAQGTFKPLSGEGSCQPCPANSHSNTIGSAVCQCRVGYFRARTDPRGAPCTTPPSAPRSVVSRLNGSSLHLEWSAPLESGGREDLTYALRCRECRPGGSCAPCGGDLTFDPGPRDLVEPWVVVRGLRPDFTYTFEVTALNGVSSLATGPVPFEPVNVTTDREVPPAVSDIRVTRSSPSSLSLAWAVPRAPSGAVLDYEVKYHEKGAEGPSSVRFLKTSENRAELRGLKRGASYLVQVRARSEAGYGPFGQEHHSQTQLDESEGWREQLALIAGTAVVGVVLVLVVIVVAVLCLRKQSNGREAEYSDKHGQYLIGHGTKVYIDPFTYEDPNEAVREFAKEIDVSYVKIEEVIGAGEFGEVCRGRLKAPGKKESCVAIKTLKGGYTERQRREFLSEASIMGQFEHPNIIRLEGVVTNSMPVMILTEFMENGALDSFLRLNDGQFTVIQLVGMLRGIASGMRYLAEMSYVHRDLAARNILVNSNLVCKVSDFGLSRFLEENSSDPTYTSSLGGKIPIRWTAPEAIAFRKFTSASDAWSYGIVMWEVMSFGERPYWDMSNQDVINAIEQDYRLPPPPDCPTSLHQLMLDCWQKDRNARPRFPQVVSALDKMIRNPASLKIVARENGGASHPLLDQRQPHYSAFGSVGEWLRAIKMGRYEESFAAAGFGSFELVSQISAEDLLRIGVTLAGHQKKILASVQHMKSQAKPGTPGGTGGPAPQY
Procedure, shortened: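 Live A375 melanoma cells were treated with compound at 0.5 or 5 μM, then lysed. Lysates were labeled with a lysine-reactive ATP or ADP-biotin probe. The read-out was protection of each kinase probe-labeling site from labeling, relative to control.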

[9] = molecular target: Cyclin-dependent kinase 17 (Homo sapiens) (UniProt Q00537); assay: Inhibition of PCTAIRE2 Lys2 labeling site in human A-375 cells at 0.5 uM by KiNativ Profiling analysis relative to control
[10] = molecular target: Serine/threonine-protein kinase 26 (Homo sapiens) (UniProt Q9P289); assay: Inhibition of MST4 ACT labeling site in human A-375 cells at 5 uM by KiNativ Profiling analysis relative to control
Chain of Serine/threonine-protein kinase 26 (Homo sapiens) (Q9P289 2-416 limits assumed): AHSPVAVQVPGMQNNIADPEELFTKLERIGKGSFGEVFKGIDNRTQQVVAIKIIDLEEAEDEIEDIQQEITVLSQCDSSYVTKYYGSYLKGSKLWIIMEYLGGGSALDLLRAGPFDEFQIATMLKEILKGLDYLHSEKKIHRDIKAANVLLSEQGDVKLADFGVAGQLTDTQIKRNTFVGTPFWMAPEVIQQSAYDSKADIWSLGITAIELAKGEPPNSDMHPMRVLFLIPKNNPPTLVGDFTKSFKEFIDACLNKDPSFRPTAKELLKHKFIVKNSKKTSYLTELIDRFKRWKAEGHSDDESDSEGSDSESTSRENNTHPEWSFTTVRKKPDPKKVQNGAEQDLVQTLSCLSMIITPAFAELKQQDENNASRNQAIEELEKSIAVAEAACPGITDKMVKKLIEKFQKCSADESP

Chain of Cyclin-dependent kinase 17 (Homo sapiens) (Q00537 whole entry, looked up): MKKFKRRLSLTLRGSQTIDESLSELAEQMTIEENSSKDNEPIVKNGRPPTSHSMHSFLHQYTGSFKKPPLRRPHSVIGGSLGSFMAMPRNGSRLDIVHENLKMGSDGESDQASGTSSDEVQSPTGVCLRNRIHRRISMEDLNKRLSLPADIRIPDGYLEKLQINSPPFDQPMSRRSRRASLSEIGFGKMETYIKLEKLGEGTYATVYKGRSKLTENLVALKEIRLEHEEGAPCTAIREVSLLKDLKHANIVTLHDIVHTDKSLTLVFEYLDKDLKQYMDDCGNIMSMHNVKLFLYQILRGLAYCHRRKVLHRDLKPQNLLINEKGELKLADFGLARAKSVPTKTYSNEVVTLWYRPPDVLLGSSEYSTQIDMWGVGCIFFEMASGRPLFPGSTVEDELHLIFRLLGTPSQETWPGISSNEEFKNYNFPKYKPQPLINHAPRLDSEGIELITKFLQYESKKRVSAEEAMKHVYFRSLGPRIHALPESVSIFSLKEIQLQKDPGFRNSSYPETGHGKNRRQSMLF
Chain of Serine/threonine-protein kinase Nek7 (Homo sapiens) (Q8TDX7 whole entry, looked up): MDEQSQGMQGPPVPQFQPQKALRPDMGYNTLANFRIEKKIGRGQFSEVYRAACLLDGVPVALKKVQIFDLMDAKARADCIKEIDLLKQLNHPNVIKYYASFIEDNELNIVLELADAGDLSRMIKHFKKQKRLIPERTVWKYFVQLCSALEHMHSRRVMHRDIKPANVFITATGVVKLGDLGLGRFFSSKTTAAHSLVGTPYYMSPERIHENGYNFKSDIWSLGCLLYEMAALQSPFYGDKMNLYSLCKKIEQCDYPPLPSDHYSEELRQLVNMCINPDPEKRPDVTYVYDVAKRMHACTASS
Chain of Calcium/calmodulin-dependent protein kinase type II subunit delta (Homo sapiens) (Q13557 whole entry): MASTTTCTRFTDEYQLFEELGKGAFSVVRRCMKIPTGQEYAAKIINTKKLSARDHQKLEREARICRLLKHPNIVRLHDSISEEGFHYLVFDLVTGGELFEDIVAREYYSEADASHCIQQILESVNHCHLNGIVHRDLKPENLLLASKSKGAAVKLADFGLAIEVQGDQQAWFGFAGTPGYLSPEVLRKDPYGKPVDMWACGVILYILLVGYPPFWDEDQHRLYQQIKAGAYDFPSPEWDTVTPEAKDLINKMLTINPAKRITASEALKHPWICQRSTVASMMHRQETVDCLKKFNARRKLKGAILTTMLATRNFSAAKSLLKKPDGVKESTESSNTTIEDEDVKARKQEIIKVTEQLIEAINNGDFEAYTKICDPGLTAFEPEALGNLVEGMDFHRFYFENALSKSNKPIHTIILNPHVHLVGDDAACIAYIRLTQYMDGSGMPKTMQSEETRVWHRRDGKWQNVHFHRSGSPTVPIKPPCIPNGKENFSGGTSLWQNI
Chain of Serine/threonine-protein kinase WNK4 (Homo sapiens) (Q96J92 whole entry): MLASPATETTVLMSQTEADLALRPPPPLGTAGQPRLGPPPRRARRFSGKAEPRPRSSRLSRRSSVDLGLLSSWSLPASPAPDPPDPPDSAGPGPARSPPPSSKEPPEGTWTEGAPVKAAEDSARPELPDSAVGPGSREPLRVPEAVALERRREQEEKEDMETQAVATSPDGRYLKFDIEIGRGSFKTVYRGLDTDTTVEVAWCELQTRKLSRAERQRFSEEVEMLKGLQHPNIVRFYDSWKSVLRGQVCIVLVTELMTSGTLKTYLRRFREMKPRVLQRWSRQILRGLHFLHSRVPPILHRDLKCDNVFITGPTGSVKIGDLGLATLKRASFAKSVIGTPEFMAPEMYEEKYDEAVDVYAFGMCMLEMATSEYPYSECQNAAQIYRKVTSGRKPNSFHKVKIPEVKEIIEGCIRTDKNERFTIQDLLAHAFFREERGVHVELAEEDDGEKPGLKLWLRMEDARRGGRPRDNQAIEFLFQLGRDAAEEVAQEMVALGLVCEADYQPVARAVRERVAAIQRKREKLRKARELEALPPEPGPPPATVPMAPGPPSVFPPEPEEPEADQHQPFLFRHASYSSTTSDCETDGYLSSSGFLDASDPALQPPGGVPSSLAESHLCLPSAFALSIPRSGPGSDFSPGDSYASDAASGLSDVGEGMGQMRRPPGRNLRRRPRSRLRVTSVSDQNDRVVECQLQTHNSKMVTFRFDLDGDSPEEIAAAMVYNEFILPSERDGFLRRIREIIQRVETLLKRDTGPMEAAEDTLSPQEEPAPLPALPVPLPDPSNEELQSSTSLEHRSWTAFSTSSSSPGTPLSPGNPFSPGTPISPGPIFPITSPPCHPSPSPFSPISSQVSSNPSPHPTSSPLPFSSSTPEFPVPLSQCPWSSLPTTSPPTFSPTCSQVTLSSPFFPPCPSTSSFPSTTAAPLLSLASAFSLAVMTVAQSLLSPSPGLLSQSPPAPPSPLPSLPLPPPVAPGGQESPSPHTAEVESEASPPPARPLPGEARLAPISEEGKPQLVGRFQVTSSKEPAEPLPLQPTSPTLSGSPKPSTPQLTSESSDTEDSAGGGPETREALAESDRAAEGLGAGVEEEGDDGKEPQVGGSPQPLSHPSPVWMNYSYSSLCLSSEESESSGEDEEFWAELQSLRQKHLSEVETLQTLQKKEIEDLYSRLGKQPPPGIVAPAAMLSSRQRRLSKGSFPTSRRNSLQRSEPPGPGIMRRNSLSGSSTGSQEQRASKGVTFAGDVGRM
Chain of Receptor tyrosine-protein kinase erbB-3 (Homo sapiens) (P21860 whole entry): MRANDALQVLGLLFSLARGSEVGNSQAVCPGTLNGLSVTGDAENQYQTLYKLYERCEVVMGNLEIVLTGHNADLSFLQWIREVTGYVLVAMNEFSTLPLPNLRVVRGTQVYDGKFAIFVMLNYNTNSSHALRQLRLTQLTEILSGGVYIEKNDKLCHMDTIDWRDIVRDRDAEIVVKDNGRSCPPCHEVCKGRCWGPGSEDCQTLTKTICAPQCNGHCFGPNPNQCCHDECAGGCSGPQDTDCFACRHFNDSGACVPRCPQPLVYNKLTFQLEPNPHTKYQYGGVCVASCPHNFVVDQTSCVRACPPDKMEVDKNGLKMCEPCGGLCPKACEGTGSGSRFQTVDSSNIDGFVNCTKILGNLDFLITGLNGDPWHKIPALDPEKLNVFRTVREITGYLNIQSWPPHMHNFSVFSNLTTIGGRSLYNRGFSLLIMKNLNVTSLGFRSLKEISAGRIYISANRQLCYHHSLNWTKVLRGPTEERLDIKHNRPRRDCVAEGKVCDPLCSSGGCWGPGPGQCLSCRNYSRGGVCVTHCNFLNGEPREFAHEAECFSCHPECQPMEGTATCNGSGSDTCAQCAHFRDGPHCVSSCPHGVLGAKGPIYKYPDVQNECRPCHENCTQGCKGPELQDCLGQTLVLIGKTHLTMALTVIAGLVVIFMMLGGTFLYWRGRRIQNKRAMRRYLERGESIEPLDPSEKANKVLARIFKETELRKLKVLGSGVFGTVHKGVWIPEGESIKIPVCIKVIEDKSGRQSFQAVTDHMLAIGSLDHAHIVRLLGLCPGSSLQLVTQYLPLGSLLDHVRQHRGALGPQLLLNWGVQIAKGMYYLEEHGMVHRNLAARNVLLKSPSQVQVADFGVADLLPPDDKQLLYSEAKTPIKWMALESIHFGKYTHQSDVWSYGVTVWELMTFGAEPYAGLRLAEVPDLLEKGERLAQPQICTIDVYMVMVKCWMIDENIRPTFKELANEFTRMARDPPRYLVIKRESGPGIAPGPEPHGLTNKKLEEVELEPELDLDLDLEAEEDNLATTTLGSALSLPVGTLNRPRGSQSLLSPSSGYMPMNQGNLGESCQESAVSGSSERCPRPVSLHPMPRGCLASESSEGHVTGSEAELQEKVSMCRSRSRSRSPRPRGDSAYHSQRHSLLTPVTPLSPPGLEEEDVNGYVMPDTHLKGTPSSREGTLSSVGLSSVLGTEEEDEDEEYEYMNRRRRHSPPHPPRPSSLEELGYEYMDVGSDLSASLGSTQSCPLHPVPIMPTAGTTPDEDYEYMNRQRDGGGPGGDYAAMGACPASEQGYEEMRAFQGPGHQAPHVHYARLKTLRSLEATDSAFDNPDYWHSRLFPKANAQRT

Row | Compound | inhibition [1] [%] | inhibition [2] [%] | inhibition [3] [%] | inhibition [4] [%] | inhibition [5] [%] | inhibition [6] [%] | inhibition [7] [%] | inhibition [8] [%] | inhibition [9] [%] | inhibition [10] [%]
1 | CCN1CCN(Cc2ccc(NC(=O)c3ccc(C)c(Oc4ccnc5[nH]ccc45)c3)cc2C(F)(F)F)CC1 | 14.3 | 5.1 | 6.4 | 3.9 | 13.4 | 51 | 13.1 | 39.2 | 54.6 | 35.1
2 | CCN1CCN(Cc2ccc(NC(=O)c3ccc(C)c(/C=C/c4cnc5[nH]ccc5c4OC)c3)cc2C(F)(F)F)CC1 | -3.3 | 12.2 | 3.1 | 6.9 | 7.4 | 50.2 | 14 | 78.1 | 29.6 | 13.7
